Reference: ChEMBL document CHEMBL5653622 (Oncotarget, 2016)
Calls of active or inactive are those of the source. The calls are words filed in the database; no cut-off is given here.

Assays:
[1] = target: Mitogen-activated protein kinase 9 (Homo sapiens) (UniProt P45984); assay: Inhibition of human JNK2 assessed as remaining activity at 10 uM in presence of ATP by radiometric kinase assay relative to control
[2] = target: Mitogen-activated protein kinase 11 (Homo sapiens) (UniProt Q15759); assay: Inhibition of human p38b MAPK assessed as remaining activity at 10 uM in presence of ATP by radiometric kinase assay relative to control
[3] = target: Mitogen-activated protein kinase 13 (Homo sapiens) (UniProt O15264); assay: Inhibition of human p38d MAPK assessed as remaining activity at 10 uM in presence of ATP by radiometric kinase assay relative to control
[4] = target: Ribosomal protein S6 kinase alpha-3 (Homo sapiens, UniProt P51812); assay: Inhibition of human RSK2 assessed as remaining activity at 10 uM in presence of ATP by radiometric kinase assay relative to control
[5] = target: Serine/threonine-protein kinase Sgk1 (Homo sapiens) (UniProt O00141); assay: Inhibition of human SGK1 assessed as remaining activity at 10 uM in presence of ATP by radiometric kinase assay relative to control
[6] = target: Ribosomal protein S6 kinase beta-1 (Homo sapiens) (UniProt P23443); assay: Inhibition of human S6K1 assessed as remaining activity at 10 uM in presence of ATP by radiometric kinase assay relative to control
[7] = target: Serine/threonine-protein kinase tousled-like 1 (Homo sapiens) (UniProt Q9UKI8); assay: Inhibition of human TLK1 assessed as remaining activity at 10 uM in presence of ATP by radiometric kinase assay relative to control
[8] = target: MAP/microtubule affinity-regulating kinase 4 (Homo sapiens) (UniProt Q96L34); assay: Inhibition of human MARK4 assessed as remaining activity at 10 uM in presence of ATP by radiometric kinase assay relative to control
[9] = target: Maternal embryonic leucine zipper kinase (Homo sapiens) (UniProt Q14680); assay: Inhibition of human MELK assessed as remaining activity at 10 uM in presence of ATP by radiometric kinase assay relative to control
Sequence of Maternal embryonic leucine zipper kinase (Homo sapiens) (Q14680 whole entry, looked up): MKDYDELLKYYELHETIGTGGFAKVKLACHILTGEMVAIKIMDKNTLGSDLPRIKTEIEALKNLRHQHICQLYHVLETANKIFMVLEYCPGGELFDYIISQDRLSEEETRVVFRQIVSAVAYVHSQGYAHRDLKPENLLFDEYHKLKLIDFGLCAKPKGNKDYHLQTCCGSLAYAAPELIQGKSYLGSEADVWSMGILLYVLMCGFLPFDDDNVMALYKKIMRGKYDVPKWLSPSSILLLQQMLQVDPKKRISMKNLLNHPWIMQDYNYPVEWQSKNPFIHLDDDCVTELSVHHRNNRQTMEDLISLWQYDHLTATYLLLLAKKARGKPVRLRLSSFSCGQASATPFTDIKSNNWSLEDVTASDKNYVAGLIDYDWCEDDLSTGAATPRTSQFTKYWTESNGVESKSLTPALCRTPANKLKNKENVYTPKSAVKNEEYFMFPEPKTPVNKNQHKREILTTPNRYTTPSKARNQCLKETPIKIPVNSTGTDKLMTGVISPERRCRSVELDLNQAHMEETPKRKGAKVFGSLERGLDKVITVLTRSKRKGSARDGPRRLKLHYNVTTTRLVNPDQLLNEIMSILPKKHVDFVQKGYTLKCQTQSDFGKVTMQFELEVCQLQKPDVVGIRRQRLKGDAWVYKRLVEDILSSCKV

[10] = target: Dual specificity tyrosine-phosphorylation-regulated kinase 3 (Homo sapiens) (UniProt O43781); assay: Inhibition of human DYRK3 assessed as remaining activity at 10 uM in presence of ATP by radiometric kinase assay relative to control
Sequence of Dual specificity tyrosine-phosphorylation-regulated kinase 3 (Homo sapiens) (O43781 whole entry): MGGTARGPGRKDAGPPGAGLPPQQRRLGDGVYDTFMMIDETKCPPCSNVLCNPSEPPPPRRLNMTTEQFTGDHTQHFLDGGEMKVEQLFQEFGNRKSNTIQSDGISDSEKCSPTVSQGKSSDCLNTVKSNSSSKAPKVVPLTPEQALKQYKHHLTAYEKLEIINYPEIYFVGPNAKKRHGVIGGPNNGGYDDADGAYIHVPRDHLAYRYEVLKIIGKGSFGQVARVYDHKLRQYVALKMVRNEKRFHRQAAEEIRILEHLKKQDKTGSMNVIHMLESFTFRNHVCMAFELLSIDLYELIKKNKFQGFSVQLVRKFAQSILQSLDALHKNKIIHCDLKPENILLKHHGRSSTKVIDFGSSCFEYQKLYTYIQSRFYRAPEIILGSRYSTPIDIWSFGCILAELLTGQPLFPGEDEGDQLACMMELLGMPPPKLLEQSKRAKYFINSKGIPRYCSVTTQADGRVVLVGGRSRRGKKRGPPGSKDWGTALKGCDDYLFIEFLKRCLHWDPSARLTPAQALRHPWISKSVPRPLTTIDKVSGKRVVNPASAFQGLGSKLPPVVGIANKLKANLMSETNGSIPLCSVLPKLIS

[11] = target: Inhibitor of nuclear factor kappa-B kinase subunit beta (Homo sapiens) (UniProt O14920); assay: Inhibition of human IKKb assessed as remaining activity at 10 uM in presence of ATP by radiometric kinase assay relative to control
[12] = target: SRSF protein kinase 1 (Homo sapiens) (UniProt Q96SB4); assay: Inhibition of human SRPK1 assessed as remaining activity at 10 uM in presence of ATP by radiometric kinase assay relative to control
[13] = target: Serine/threonine-protein kinase PAK 4 (Homo sapiens) (UniProt O96013); assay: Inhibition of human PAK4 assessed as remaining activity at 10 uM in presence of ATP by radiometric kinase assay relative to control
[14] = target: Serine/threonine-protein kinase PAK 5 (Homo sapiens) (UniProt Q9P286); assay: Inhibition of human PAK5 assessed as remaining activity at 10 uM in presence of ATP by radiometric kinase assay relative to control
Sequence of Serine/threonine-protein kinase PAK 5 (Homo sapiens) (Q9P286 whole entry, looked up): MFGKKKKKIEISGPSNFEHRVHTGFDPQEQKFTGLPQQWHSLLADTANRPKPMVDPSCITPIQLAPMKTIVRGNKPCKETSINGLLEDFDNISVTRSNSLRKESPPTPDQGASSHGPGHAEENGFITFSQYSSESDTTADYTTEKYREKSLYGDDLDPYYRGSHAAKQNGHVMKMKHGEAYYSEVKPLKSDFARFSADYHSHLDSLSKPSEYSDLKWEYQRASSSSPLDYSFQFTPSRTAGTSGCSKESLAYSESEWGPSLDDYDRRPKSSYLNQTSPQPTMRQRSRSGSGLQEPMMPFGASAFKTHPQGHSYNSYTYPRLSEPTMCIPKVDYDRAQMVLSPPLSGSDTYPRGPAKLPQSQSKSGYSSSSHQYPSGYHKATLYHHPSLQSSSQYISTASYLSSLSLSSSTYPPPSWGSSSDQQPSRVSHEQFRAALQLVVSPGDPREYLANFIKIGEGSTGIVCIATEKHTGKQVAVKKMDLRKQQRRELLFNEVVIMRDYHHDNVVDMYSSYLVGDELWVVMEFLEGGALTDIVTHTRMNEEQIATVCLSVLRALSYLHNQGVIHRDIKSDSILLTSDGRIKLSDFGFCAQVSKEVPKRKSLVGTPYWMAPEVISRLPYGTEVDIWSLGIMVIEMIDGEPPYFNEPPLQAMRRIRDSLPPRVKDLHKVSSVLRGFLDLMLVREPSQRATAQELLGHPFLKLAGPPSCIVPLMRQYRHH

[15] = target: Misshapen-like kinase 1 (Homo sapiens) (UniProt Q8N4C8); assay: Inhibition of human MINK1 assessed as remaining activity at 10 uM in presence of ATP by radiometric kinase assay relative to control
[16] = target: Mitogen-activated protein kinase kinase kinase 1 (Homo sapiens) (UniProt Q13233); assay: Inhibition of human MEKK1 assessed as remaining activity at 10 uM in presence of ATP by radiometric kinase assay relative to control
Sequence of Mitogen-activated protein kinase kinase kinase 1 (Homo sapiens) (Q13233 whole entry): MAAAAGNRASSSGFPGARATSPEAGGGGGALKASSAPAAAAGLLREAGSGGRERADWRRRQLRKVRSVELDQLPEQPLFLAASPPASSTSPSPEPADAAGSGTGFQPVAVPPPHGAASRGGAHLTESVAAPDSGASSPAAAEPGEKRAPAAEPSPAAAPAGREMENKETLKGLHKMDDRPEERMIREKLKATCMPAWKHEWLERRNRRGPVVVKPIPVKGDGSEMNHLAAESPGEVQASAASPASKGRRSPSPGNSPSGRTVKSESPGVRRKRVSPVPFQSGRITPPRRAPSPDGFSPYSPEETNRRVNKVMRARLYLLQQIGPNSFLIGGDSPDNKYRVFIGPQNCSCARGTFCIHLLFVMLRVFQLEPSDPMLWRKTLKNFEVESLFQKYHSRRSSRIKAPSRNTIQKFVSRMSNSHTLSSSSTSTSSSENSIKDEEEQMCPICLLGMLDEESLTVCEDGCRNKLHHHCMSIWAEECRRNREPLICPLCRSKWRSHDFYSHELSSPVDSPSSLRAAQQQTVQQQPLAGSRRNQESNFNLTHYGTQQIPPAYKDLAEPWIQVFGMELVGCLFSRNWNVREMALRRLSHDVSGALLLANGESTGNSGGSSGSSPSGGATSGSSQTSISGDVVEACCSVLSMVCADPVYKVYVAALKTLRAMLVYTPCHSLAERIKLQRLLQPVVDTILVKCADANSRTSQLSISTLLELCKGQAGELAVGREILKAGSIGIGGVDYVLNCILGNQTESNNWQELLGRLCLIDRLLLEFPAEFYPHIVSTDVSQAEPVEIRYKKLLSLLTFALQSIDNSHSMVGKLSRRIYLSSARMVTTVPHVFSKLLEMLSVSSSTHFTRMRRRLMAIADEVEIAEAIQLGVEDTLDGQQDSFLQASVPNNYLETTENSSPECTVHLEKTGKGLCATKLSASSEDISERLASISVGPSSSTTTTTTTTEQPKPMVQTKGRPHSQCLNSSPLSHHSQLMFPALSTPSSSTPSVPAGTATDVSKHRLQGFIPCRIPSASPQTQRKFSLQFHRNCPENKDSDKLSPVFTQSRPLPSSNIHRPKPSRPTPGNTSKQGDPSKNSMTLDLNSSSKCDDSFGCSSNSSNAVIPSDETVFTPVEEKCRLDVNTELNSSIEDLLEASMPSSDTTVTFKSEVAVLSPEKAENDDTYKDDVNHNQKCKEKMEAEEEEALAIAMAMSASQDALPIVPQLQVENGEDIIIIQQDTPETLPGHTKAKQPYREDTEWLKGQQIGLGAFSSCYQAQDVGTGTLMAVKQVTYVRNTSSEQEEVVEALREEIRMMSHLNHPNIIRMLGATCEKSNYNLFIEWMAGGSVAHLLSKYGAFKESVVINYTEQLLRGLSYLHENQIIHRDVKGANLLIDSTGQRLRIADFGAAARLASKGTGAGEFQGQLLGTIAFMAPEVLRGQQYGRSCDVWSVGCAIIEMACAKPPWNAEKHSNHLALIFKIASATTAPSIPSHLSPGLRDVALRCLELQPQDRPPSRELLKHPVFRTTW

[17] = target: Tau-tubulin kinase 1 (Homo sapiens) (UniProt Q5TCY1); assay: Inhibition of human TTBK1 assessed as remaining activity at 10 uM in presence of ATP by radiometric kinase assay relative to control
[18] = target: Tyrosine-protein kinase ABL1 (Homo sapiens) (UniProt P00519); assay: Inhibition of human ABL assessed as remaining activity at 10 uM in presence of ATP by radiometric kinase assay relative to control
[19] = target: Insulin receptor (Homo sapiens) (UniProt P06213); assay: Inhibition of human IR assessed as remaining activity at 10 uM in presence of ATP by radiometric kinase assay relative to control
Sequence of Insulin receptor (Homo sapiens) (P06213 28-758 limits assumed): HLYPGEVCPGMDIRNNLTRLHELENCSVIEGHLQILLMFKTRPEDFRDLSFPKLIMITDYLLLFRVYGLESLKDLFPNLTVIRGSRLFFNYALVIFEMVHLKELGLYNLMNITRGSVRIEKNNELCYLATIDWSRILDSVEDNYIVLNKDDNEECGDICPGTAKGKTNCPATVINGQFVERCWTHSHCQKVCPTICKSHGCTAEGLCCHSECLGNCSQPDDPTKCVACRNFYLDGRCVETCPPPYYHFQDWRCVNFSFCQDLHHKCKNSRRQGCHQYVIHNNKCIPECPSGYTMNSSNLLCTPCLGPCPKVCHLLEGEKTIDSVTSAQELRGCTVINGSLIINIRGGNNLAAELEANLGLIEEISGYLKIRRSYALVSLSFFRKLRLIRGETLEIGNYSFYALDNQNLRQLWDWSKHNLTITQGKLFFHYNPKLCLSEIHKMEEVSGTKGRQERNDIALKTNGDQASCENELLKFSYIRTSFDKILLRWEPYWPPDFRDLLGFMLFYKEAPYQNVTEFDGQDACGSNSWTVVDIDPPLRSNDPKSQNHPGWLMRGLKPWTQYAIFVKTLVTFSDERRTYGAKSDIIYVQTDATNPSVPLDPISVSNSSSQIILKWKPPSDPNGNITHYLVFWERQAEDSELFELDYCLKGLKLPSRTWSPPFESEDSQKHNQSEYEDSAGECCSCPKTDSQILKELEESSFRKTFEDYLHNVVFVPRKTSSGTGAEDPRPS
Sequence of Insulin receptor (Homo sapiens) (P06213 763-1382 limits assumed): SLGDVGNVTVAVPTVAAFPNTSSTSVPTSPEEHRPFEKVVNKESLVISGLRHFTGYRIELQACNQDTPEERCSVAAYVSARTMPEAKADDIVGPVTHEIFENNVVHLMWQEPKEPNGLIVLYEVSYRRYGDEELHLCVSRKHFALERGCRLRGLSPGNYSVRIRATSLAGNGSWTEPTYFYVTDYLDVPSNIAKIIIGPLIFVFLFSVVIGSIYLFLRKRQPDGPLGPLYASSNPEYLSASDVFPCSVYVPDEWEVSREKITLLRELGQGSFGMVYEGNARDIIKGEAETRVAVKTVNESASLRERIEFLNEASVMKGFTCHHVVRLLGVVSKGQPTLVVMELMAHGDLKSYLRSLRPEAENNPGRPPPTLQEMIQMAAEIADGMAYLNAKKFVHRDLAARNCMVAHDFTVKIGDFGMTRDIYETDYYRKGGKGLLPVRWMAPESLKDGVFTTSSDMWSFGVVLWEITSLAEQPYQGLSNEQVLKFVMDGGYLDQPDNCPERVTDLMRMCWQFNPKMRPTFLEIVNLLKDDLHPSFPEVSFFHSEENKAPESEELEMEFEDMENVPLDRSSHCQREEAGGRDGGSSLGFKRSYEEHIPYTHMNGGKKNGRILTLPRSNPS

[20] = target: Vascular endothelial growth factor receptor 1 (Homo sapiens, UniProt P17948); assay: Inhibition of VEGFR1 (unknown origin) by FRET based Z-LYTE kinase assay
[21] = target: NUAK family SNF1-like kinase 1 (Homo sapiens, UniProt O60285); assay: Inhibition of human NUAK1 by FRET based Z-LYTE kinase assay
HT-29 = assay: Induction of apoptosis in human HT-29 cells assessed as increased in cleaved PARP in presence of gemcitabine by Western blotting analysis; assay type: functional, cell-based
[22] = AUC (0 to t) in BALB/C mouse spleen at 10 mg/kg, iv by LC/MS-MS analysis; assay type: ADME, organism-based
[23] = AUC (0 to t) in BALB/C mouse spleen at 10 mg/kg, po by LC/MS-MS analysis; assay type: ADME, organism-based
[24] = Half life in BALB/C mouse spleen at 10 mg/kg, iv by LC/MS-MS analysis; assay type: ADME, organism-based
In short: (§1)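 Female BALB/c mice received a single bolus of 10mg/kg, either i.v. or p.o. The oral vehicle was DPTW (10% DMSO, 20% PEG400, 5% Tween 80, 65% water). Plasma and spleen homogenates were extracted with methanol containing internal standards. Drug levels were measured by LC/MS-MS, and pharmacokinetic parameters were calculated from the concentration-time profiles.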

[25] = Half life in BALB/C mouse spleen at 10 mg/kg, po by LC/MS-MS analysis; assay type: ADME, organism-based; in short: as §1
[26] = Toxicity in CRTac:Ncr-Fox1 mouse xenografted with human HT-29 cells assessed as body weight at 150 mg/kg, po administered for 10 days in presence of irinotecan relative to control; assay type: organism-based; details: in vivo, 240 h, time 10 day
Mus musculus [27] = assay: In vivo inhibition of CHK1 in CRTac:Ncr-Fox1 athymic mouse xenografted with human Calu-6 cells assessed as enhanced phosphorylation CHK1 at […] on 150 mg/kg, po in presence of gemcitabine and carboplatin by Western blotting analysis; assay type: functional, organism-based
In short: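 Female CRTac:Ncr-Fox1(nu) athymic mice carried s.c. Calu6 xenografts. Tumors were taken 6h after the last inhibitor dose, lysed in CHAPS buffer, and immunoblotted with GAPDH as loading control.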

Mus musculus [28] = assay: In vivo inhibition of total CHK1 in CRTac:Ncr-Fox1 athymic mouse xenografted with human Calu-6 cells at 150 mg/kg, po in presence of gemcitabine and carboplatin by ELISA analysis; assay type: functional, organism-based
[29] = Toxicity in Emu-Myc driven transgenic mouse transplant model of B-cell lymphoma assessed as change in water consumption at 150 mg/kg, po administered for 9 days; assay type: organism-based; details: in vivo, 216 h, time 9 day

SMILES: N#Cc1cnc(Nc2cc(NC[C@H]3CNCCO3)c(C(F)(F)F)cn2)cn1 [SRA-737]
- Activity [1]: 107%
- Activity [2]: 90%
- Activity [3]: 54%
- Activity [4]: 19%
- Activity [5]: 87%
- Activity [6]: 52%
- Activity [7]: 59%
- Activity [8]: 39%
- Activity [9]: 37%
- Activity [10]: 24%
- Activity [11]: 91%
- Activity [12]: 82%
- Activity [13]: 49%
- Activity [14]: 70%
- Activity [15]: 44%
- Activity [16]: 77%
- Activity [17]: 82%
- Activity [18]: 93%
- Activity [19]: 102%
- IC50 [20]: 15.8 µM
- IC50 [21]: 0.711 µM
- Activity (HT-29): Active
- AUC(0-t) [22]: 262 µM·h
- AUC(0-t) [23]: 222 µM·h
- half-life [24]: 2.76 h
- half-life [25]: 3.11 h
- Activity [26]: 98%
- Activity (Mus musculus [27]): Active
- inhibition (Mus musculus [28]): Active
- Activity [29]: Non-Toxic
